Experimental data gathered from unrelated publications.
Each line is one published result; the experiments were not run side by side.
Target: Homeodomain-interacting protein kinase 4 (HIPK4, Homo sapiens, UniProt Q8NE63)
Residues used in one study (Q8NE63 1-616): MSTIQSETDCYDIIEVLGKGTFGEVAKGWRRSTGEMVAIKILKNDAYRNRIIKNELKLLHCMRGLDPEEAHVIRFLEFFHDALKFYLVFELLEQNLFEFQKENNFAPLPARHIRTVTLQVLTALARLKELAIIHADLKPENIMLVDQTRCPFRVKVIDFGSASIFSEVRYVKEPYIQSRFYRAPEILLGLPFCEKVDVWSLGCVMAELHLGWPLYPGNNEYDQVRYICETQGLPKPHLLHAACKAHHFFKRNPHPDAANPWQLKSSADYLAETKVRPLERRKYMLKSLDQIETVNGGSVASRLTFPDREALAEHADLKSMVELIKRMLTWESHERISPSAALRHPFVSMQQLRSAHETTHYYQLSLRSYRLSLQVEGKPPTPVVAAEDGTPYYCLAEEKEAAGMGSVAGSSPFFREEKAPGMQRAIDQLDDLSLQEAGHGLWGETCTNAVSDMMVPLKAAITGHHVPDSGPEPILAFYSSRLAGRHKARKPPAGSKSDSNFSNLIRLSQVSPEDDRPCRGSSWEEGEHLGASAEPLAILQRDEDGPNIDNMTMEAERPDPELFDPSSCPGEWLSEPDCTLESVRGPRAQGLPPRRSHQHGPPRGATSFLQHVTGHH

With `O=C(O)c1ccc2c(c1)nc(Nc1ccc3ccccc3c1)c1ncncc12` the remaining activity was 109% (enzyme activity; inhibitor; radiometric; 1 µM).
`N#CC1(c2ccccn2)CCN(Cc2cc(C(=O)N3CCCC3)c(=O)n3ccccc23)CC1` gave a remaining binding of 67% (cell-free assay; competition with immobilised ligand; 1 µM).
`COc1cccc(CCNc2nc3cc(C(=O)O)ccc3c3cnccc23)c1` has a remaining activity of -8% (enzyme activity; inhibitor; radiometric; 1 µM).
With `CCC(=O)N[C@@H]1CC[C@H](C(=O)N(C)c2ccc(-c3nc4ccccc4o3)cc2)C1` the remaining binding was 100% (cell-free assay; competition with immobilised ligand; 1 µM).
The inhibition of `COc1cc2ncnc(Nc3ccc(Oc4ccccc4)cc3C)c2cc1OC` is reported as 4% (enzyme activity; inhibitor; 1 µM).
`COc1cc2c(N3CCN(C(=O)Nc4ccc(OC(C)C)cc4)CC3)ncnc2cc1OCCCN1CCCCC1` gave a remaining signal of 99.5% (cell-free assay; 0.5 µM).
`CCCS(=O)(=O)Nc1ccc(F)c(C(=O)c2c[nH]c3ncc(-c4ccc(Cl)cc4)cc23)c1F` gave an inhibition of < 10% (enzyme activity; inhibitor; 1 µM).
For `CO[C@@H](C)c1c(Nc2ccc([C@@H](N(C)C(=O)C3CCS(=O)(=O)CC3)C(F)(F)F)cc2)cnc2cc(Cl)nn12`, the remaining binding was 100% (cell-free assay; competition with immobilised ligand; 1 µM).
For `O=C(Nc1cnn(-c2csc(C(=O)NC3COC3)c2)c1)Nc1c(F)cccc1Cl`, the remaining activity was 111% (enzyme activity; inhibitor; 5 µM).
`O=C(O)c1ccc2c(c1)nc(NCc1ccccc1)c1ccncc12` gave a remaining activity of 33% (enzyme activity; inhibitor; radiometric; 1 µM).
`Cc1ccc(NC(=O)c2ccc(CN3CCN(C)CC3)cc2)cc1Nc1nc(-c2cccnc2)cs1` has a remaining signal of 101% (cell-free assay; 0.5 µM).
The remaining activity of `O=C(O)c1ccc2c(c1)nc(Nc1ccccc1Cl)c1ncncc12` is reported as -3% (enzyme activity; inhibitor; radiometric; 1 µM).
The remaining signal of `CNC(=O)c1cc(Oc2ccc(NC(=O)Nc3ccc(Cl)c(C(F)(F)F)c3)cc2)ccn1` is reported as 4.85% (cell-free assay; 0.5 µM).
`CC/C(=N\NC(=O)NCc1cccc(O)c1)c1ccc(O)c(C)c1O` has an inhibition of 1.5% (enzyme activity; inhibitor; 0.1 µM).
With `CCCOc1ccc([C@H]2[C@H](C(=O)O)[C@@H](c3ccc4c(c3)OCO4)CN2CC(=O)Nc2c(CC)cccc2CC)cc1` the remaining binding was 70% (cell-free assay; competition with immobilised ligand; 1 µM).
With `O=C(O)c1ccc2c(c1)nc(NCCc1cccc(F)c1)c1ncncc12` the remaining activity was 10% (enzyme activity; inhibitor; radiometric; 1 µM).
For `CS(=O)(=O)c1cc(C2(NC(=O)c3cncc4c3cnn4-c3ccc(F)cc3)CC2)ccn1`, the remaining binding was 100% (cell-free assay; competition with immobilised ligand; 1 µM).
`O=C1Nc2ccc(Cl)cc2C1=Cc1cc(Cl)c(O)c(Cl)c1` has a remaining signal of 88.4% (cell-free assay; 0.5 µM).
The remaining binding of `CNC(=O)Nc1ccc2c(c1)CC[C@@]21OC(=O)N(CC(=O)N(Cc2ccc(F)cc2)[C@@H](C)C(F)(F)F)C1=O` is reported as 97% (cell-free assay; competition with immobilised ligand; 1 µM).
The remaining activity of `O=C(O)c1ccc2c(c1)nc(Nc1ccc(F)c(Cl)c1)c1ncncc12` is reported as 6% (enzyme activity; inhibitor; radiometric; 1 µM).
